Laboratory results: ChEMBL document CHEMBL1144062, “A new tyrosine kinase inhibitor from the marine brown alga Stypopodium zonale” (J Nat Prod, 1999)
Activity calls are given as the source filed them. No cut-off for these calls is given here.

Tests used:
[1] = biological target: Tyrosine-protein kinase Lck (Homo sapiens, UniProt P06239); experiment: Inhibition of tyrosine kinase p56-lck
Priestia megaterium = experiment: Antibacterial activity against Bacillus megaterium at 50 ug/disk; assay type: functional; conditions: for zone of inhibition at 50 µg/disc: read-out: IZ
Summary of the method: (§1)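 Agar diffusion assay: 50 µg of compound applied per filter disk on seeded agar. The read-out is the inhibition zone, measured in mm from the edge of the filter disk.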

Escherichia coli = experiment: Antibacterial activity against Escherichia coli at 50 ug/disk; assay type: functional; conditions: for zone of inhibition at 50 µg/disc: read-out: IZ; summary of the method: as §1
[2] = tested on: Aspergillus pseudoglaucus; experiment: Antifungal activity against Eurotium repens at 50 ug/disk; assay type: functional; conditions: for zone of inhibition at 50 µg/disc: read-out: IZ; summary of the method: as §1
Fusarium oxysporum = experiment: Antifungal activity against Fusarium oxysporum at 50 ug/disk; assay type: functional; summary of the method: as §1
Microbotryum violaceum = experiment: Antifungal activity against Ustilago violacea at 50 ug/disk; assay type: functional; summary of the method: as §1
Mycotypha microspora = experiment: Antifungal activity against Mycotypha microspora at 50 ug/disk; assay type: functional; summary of the method: as §1
[Chlorella] fusca = Antialgal activity against Chlorella fusca at 50 ug/disk; assay type: functional; conditions: Scenedesmus fuscus; for zone of inhibition at 50 µg/disc: read-out: IZ; summary of the method: as §1
[3] = biological target: Human immunodeficiency virus type 1 reverse transcriptase (Human immunodeficiency virus 1) (UniProt Q72547); experiment: Inhibition of HIV1 RT

Row | IC50 [1] [µM] | Activity [3] | Activity [1] | SMILES | zone of inhibition at 50 µg/disc (Priestia megaterium) [mm] | zone of inhibition at 50 µg/disc (Escherichia coli) [mm] | Activity [2] | Activity (Fusarium oxysporum) | Activity (Microbotryum violaceum) | Activity (Mycotypha microspora) | Activity ([Chlorella] fusca) | zone of inhibition at 50 µg/disc ([Chlorella] fusca) [mm] | zone of inhibition at 50 µg/disc [2] [mm] | zone of inhibition at 50 µg/disc (Fusarium oxysporum; read-out: IZ) [mm] | zone of inhibition at 50 µg/disc (Microbotryum violaceum; read-out: IZ) [mm] | zone of inhibition at 50 µg/disc (Mycotypha microspora; read-out: IZ) [mm] | Activity (Priestia megaterium) | Activity (Escherichia coli)
1 | 187 | inactive |  | CC1=CC(=O)C=C(C[C@]2(C)[C@H]3CCC(=C(C)C)[C@@H](CCC(=O)O)[C@]3(C)CC[C@H]2C)C1=O [STYPOQUINONIC ACID] | 1 | 1 | inactive | inactive | inactive | inactive | inactive |  |  |  |  |  |  | 
2 |  |  |  | CCOC(=O)c1ccccc1C(=O)OCC [DIETHYL PHTHALATE] | 10 |  |  |  |  |  |  | 13 |  |  |  |  |  | 
3 |  |  |  | Clc1ccc(COC(Cn2ccnc2)c2ccc(Cl)cc2Cl)c(Cl)c1 (stereo unspecified) [MICONAZOLE] |  |  |  |  |  |  |  | 4 | 20 | 3 | 32 | 5 |  | 
4 |  | inactive | inactive | Cc1cc(O)cc2c1O[C@@]1(C)CC[C@@H]3[C@@]4(C)CC[C@H](O)C(C)(C)[C@@H]4CC[C@@]3(C)[C@@H]1C2 [TAONDIOL] |  |  |  |  |  |  | inactive |  | 2 |  |  |  | inactive | inactive
5 | 208 | inactive |  | COc1cc(C)c(O)c(C[C@]2(C)[C@H]3CCC(=C(C)C)[C@@H](CCC(=O)O)[C@]3(C)CC[C@H]2C)c1 [ATOMARIC ACID] | 1 | 1 | inactive | inactive | inactive | inactive |  | 5 |  |  |  |  |  | 
